For series [1], the system named is Cavia porcellus. Put plainly: Cardiotoxicity in iv dosed anesthetized-Hartley guinea pig assessed as prolongation of corrected QT interval by electrocardiographic analysis. It counts as toxicity, organism-based. To be noted: in vivo. Put shortly: (§1)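 Anesthetized guinea pigs received cumulative i.v. doses of 0.1, 0.3, 1, 3 and 10 mg/kg, each as a 5 min infusion at 0, 20, 40, 60 and 80 min. QTc was recorded at each time point as percent change from each animal's baseline. Mean ± SEM, n = 3.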

The subject of series [2] is Cavia porcellus. Put plainly: Cardiotoxicity in anesthetized-Hartley guinea pig assessed as prolongation of corrected QT interval up to cumulative dose of 10 mg/kg, iv by electrocardiographic analysis. The format is toxicity, organism-based. More on the design: dose 10 mg/kg, route intravenous. Conditions: in vivo. Put shortly: as §1
For the next series, the target named is hERG (KCNH2) (Homo sapiens, UniProt Q12809). Description: Inhibition of human ERG expressed in HEK-293 cells assessed as K+-selective outward current at 3 uM at -80 mV holding potential after 5 mins by voltage patch-clamp method. It counts as cell-based, HEK293. To be noted: HEK-293 cells expressing human ERG. For orientation: Patch clamp records ionic current or voltage across a cell membrane.
Sequence of hERG (KCNH2) (Q12809 whole entry): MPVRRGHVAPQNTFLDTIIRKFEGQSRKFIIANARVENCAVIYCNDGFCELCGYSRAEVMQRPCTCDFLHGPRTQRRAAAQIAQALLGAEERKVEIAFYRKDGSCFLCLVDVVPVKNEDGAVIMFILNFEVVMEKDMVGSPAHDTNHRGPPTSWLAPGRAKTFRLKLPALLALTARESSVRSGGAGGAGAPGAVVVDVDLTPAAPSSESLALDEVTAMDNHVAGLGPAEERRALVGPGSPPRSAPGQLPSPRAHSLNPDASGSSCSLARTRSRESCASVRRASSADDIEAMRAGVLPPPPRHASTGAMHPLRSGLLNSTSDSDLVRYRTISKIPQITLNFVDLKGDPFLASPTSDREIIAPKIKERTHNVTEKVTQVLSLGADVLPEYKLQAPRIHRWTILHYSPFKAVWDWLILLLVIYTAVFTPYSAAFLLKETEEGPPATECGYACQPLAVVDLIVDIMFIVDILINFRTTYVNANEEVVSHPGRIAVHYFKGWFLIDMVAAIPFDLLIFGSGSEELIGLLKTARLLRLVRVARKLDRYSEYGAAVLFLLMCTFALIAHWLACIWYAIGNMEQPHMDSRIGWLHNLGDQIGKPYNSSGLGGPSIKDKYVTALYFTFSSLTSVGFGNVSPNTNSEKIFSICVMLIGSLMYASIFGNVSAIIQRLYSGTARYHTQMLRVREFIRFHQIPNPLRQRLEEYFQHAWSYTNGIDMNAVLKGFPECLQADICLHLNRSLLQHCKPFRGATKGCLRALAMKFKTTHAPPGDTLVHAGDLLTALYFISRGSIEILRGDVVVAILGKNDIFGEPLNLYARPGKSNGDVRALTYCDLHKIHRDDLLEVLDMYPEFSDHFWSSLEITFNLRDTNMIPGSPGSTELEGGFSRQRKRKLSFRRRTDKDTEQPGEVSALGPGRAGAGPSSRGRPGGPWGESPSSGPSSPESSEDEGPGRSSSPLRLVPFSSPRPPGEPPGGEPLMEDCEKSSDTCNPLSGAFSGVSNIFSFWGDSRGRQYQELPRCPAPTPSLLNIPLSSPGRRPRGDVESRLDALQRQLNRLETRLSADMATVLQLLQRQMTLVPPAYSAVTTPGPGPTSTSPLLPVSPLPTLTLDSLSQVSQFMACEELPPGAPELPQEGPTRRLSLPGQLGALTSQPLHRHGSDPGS

Series [3] addresses Voltage-gated inwardly rectifying potassium channel KCNH2 (Homo sapiens, UniProt Q12809). Put plainly: Displacement of [3H]-astemizole from human ERG expressed in HEK293 cells after 1 hr by scintillation counting analysis. The format is cell-based.

Sequence of Voltage-gated inwardly rectifying potassium channel KCNH2 (Q12809 whole entry): as above

Consider `Cc1ccc([C@]2(O)CC[C@H](N3CC(NC(=O)CNC(=O)c4cccc(C(F)(F)F)c4)C3)CC2)cn1`, for which the Activity entry in the series on Cavia porcellus [1] is on record as “Dose-dependent effect”; with Cavia porcellus [2] it was 13%. For `COc1ccc([C@]2(O)CC[C@H](N3CC(NC(=O)CNC(=O)c4cccc(C(F)(F)F)c4)C3)CC2)cn1`, in that order: “Dose-dependent effect” and 6%.

Take `COc1ccc([C@]2(O)CC[C@H](N3CC(NC(=O)CNC(=O)c4cccc(C(F)(F)F)c4)C3)CC2)nc1`: on hERG (KCNH2), the inhibition at 5 min, 3 µM came out at 30%. The molecule also yielded an IC50 in series [3] of 25 µM. As for `Cc1cnc([C@]2(O)CC[C@H](N3CC(NC(=O)CNC(=O)c4cccc(C(F)(F)F)c4)C3)CC2)s1`, the Activity in the series with Cavia porcellus [2] is listed as 15%.

In general, inhibition refers to the change of the read-out against control, counted positive when it falls. By IC50 is commonly meant the point on the concentration scale where inhibition reaches its midpoint. A higher IC50 goes with lower potency.

These data come from ChEMBL document CHEMBL2203263, “Discovery of a 4-Azetidinyl-1-thiazoyl-cyclohexane CCR2 Antagonist as a Development Candidate” (ACS Med Chem Lett, 2012).
